Experimental data from ChEMBL document CHEMBL1122617, “6,7-Dihydroxy-3-chromanamine: synthesis and pharmacological activity of an oxygen isostere of the dopamine agonist 6,7-dihydroxy-2-aminotetralin” (J Med Chem, 1984).
pIC50, pKi: −log10 of the molar value.

What was measured:
Rattus norvegicus [1] = species: Rattus norvegicus; experiment: Concentration required to reduce the specific binding of [3H]NPA by 50% to rat corpus striatum; type: functional, organism-based
How it was run: (§1)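 Male rat (200-225 g) striatal homogenate, 2.5 mg wet weight per tube, in 15 mM Tris-HCl pH 7.5 with 1 mM EDTA and 0.01% ascorbic acid. [3H]NPA 0.50 nM final, 25 °C for 20 min. Nonspecific binding with 1 μM d-butaclamol. Displacer tested over 10⁻¹¹–10⁻⁵ M in triplicate. IC50 = 50% reduction of specific binding, mean ± SEM of three experiments.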

Rattus norvegicus [2] = species: Rattus norvegicus; experiment: Binding affinity to rat corpus striatum was determined using [3H]NPA as radioligand; type: functional; how it was run: as §1
[3] = Partition coefficient (logP); type: physicochemical; settings: octanol/water
How it was run: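 Log P measured in octanol-phosphate buffer at pH 7.4. Phases analysed by the same HPLC-electrochemical method. Mean ± SD, n = 6.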

Rattus norvegicus [4] = experiment: Effect on 6,7-dihydroxy-3-chromanamine metabolism was determined by measuring concentration of 6,7-dihydroxy-3-chromanamine at a time interval of 45 min after ip administration of 100 umol/kg of compound; type: functional, organism-based
How it was run: (§2)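 Female rats (180-200 g) given 100 μmol/kg ip in saline with 0.1% sodium metabisulfite. Killed at 15 or 45 min; striatum dissected, frozen on dry ice and kept at -80 °C. Drug level measured by HPLC with electrochemical detection, mobile phase 0.1 M phosphate-acetate pH 4.5, against a standard. Corrected for 78.8% recovery from spiked brain. Mean ± SEM, n = 8.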

Rattus norvegicus [5] = experiment: Effect on HVA metabolism was determined by measuring concentration of HVA at a time interval of 45 minutes after ip administration of 100 umol/kg of compound; type: functional, organism-based
How it was run: (§3)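 Female rats (180-200 g) given 100 μmol/kg ip in saline with 0.1% sodium metabisulfite, killed at 15 or 45 min. Striatum frozen on dry ice and kept at -80 °C. DA, DOPAC and HVA isolated on Sephadex G-10, then measured by reversed-phase C18 HPLC with amperometric detection. Control cerebellum used as blank. Not corrected for recovery (86-89%). Mean ± SEM.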

Rattus norvegicus [6] = experiment: Effect on DOPAC metabolism was determined by measuring concentration of DOPAC at a time interval of 45 minutes after ip administration of 100 umol/kg of compound; type: functional, organism-based; how it was run: as §3
Rattus norvegicus [7] = experiment: Effect on DA metabolism was determined by measuring concentration of DA at a time interval of 45 min after ip administration of 100 umol/kg of compound; type: functional, organism-based; how it was run: as §3
Rattus norvegicus [8] = experiment: Effect on DA metabolism was determined by measuring concentration of DA at a time interval of 0 minutes after ip administration of 100 umol/kg of compound; type: functional, organism-based
Rattus norvegicus [9] = experiment: Effect on DOPAC metabolism was determined by measuring concentration of DOPAC at a time interval of 0 minutes after ip administration of 100 umol/kg of compound; type: functional, organism-based
Rattus norvegicus [10] = experiment: Effect on HVA metabolism was determined by measuring concentration of HVA at a time interval of 15 minutes after ip administration of 100 umol/kg of compound; type: functional, organism-based; how it was run: as §3
Rattus norvegicus [11] = experiment: Effect on HVA metabolism was determined by measuring concentration of HVA at a time interval of 0 minutes after ip administration of 100 umol/kg of compound; type: functional, organism-based
Rattus norvegicus [12] = experiment: Effect on 6,7-dihydroxy-3-chromanamine metabolism was determined by measuring concentration of 6,7-dihydroxy-3-chromanamine at a time interval of 15 min after ip administration of 100 umol/kg of compound; type: functional, organism-based; how it was run: as §2
Rattus norvegicus [13] = experiment: Effect on DOPAC metabolism was determined by measuring concentration of DOPAC at a time interval of 15 minutes after ip administration of 100 umol/kg of compound; type: functional, organism-based; how it was run: as §3
Rattus norvegicus [14] = experiment: Effect on DA metabolism was determined by measuring concentration of DA at a time interval of 15 minutes after ip administration of 100 umol/kg of compound; type: functional, organism-based; how it was run: as §3

Row | Compound | pIC50 (Rattus norvegicus [1]) | pKi (Rattus norvegicus [2]) | logP [3] | Concentration (Rattus norvegicus [4]) [nM/g] | Concentration (Rattus norvegicus [5]) [µg/g] | Concentration (Rattus norvegicus [6]) [µg/g] | Concentration (Rattus norvegicus [7]) [µg/g] | Concentration (Rattus norvegicus [8]) [µg/g] | Concentration (Rattus norvegicus [9]) [µg/g] | Concentration (Rattus norvegicus [10]) [µg/g] | Concentration (Rattus norvegicus [11]) [µg/g] | Concentration (Rattus norvegicus [12]) [nM/g] | Concentration (Rattus norvegicus [13]) [µg/g] | Concentration (Rattus norvegicus [14]) [µg/g]
1 | CN1CCc2cccc3c2[C@H]1Cc1ccc(O)c(O)c1-3 [APOMORPHINE] | 7.65 | 7.98 | – | – | – | – | – | – | – | – | – | – | – | –
2 | NC1CCc2cc(O)c(O)cc2C1 (centres undefined) | 7.61 | 7.92 | 1.88 | – | – | – | – | – | – | – | – | – | – | –
3 | NC1COc2cc(O)c(O)cc2C1 (centres undefined) | 6.59 | 6.84 | 1.39 | 0.2 | 1.02 | 1.02 | 10.8 | 9.87 | 1.05 | 0.83 | 0.91 | 0.34 | 0.97 | 10.5
